Compound activity from PubChem.
CAL PDZ FP-1 – CAL PDZ (human) peptide binding inhibition; Q9HD26; purified CAL PDZ, TMR-peptide fluorescence polarization, 1 h; inhibition, % at 24.9 µM; 300,000 compounds, 0.92% hits; AID 602252;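 active = mean inhibition of at least 30% with at least half of replicates also reaching 30%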;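 also: 0% = DMSO neutral control and 100% = excess unlabeled competitor peptide PRC23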
CDK5 inh – CDK5/p35 (human) kinase inhibition; inhibition, % at 10 µM; 330,000 compounds, 0.01% hits; Q00535+Q15078; Recombinant CDK5/p35, ADP-Glo luminescence, 60 min;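 active = highest replicate inhibition of at least 50% and at least 75% of replicates reaching 50%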;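 also: plate controls were DMSO neutral control for no effect and GW8510 at 10 µM for full effect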
dFosB act-1 – enhances mouse delta FosB homodimer DNA binding. 340,000 compounds, 0.99% hits. P13346. activation, % at 25 µM. AID 493131. purified delta FosB, TAMRA-CDK5 oligo fluorescence polarization; percent of positive-control signal above neutral wells;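 active = mean activation above about 17%, with every replicate also reaching it, limit read from the data, passing the limit was not always enough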
Target sequence (P13346 whole entry, looked up): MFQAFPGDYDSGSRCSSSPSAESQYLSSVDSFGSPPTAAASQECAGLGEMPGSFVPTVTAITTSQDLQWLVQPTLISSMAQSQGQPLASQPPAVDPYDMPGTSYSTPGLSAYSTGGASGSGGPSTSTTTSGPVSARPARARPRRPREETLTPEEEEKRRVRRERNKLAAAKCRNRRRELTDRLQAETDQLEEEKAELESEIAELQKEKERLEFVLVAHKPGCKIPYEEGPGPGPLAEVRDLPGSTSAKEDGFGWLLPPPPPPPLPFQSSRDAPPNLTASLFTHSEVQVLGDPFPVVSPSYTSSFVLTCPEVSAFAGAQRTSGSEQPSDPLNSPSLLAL
CAL PDZ FP-2 – blocks peptide binding to human CAL PDZ domain; Q9HD26; purified CAL PDZ, TMR-peptide fluorescence polarization, 1 h; inhibition, % at 20 µM; 330,000 compounds, 0.02% hits; AID 504414;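 active = highest replicate inhibition of at least 40%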;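 also: plate controls were DMSO neutral control wells for no effect and unlabeled competitor peptide control wells for full effect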
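Test system: purified CerCALP PDZ construct; Compound dosing: one concentration, 20 µM compound; Also added: TMR-labelled reporter peptide T*-PRC34 bound in PDZ groove; Read-out: inhibition from polarization loss; Controls: unlabelled peptide and DMSO controls; Signal: FP readout, S and P plane fluorescence; Incubation: 1 h at RT.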
S100A4 inh HTS – S100A4-myosin IIA interaction inhibition; P26447; S100A4/TAMRA-MyoIIA peptide fluorescence polarization; inhibition, % at 10.7 µM; 360,000 compounds, 0.14% hits; AID 652163;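 active = mean inhibition of at least 70% across replicates, with every replicate also reaching that level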
Target sequence (P26447 whole entry, looked up): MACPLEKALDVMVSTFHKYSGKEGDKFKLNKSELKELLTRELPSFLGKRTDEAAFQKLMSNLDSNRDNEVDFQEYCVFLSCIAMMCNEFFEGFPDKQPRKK
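assay system = human S100A4 monomer with TAMRA-labelled myosin IIA peptide | also added = labelled myosin peptide probe, 5 nM | incubation = 5 min between mix addition and reading | control set = DMSO and TFP controls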
C2C12 statin – protects C2C12 myotubes from simvastatin toxicity; ATP luminescence, 48 h; scaled: DMSO 0, geranylgeraniol control 100; rescue of ATP level, % at 7.49 µM; 330,000 compounds, 0.78% hits;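 active = mean ATP rescue above about 67%, or every replicate alone reaching that limit, limit read from the data, passing the limit was not always enough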;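 also: myotubes were challenged with 10 µM simvastatin during compound exposure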
dFosB act-2 – enhances mouse delta FosB homodimer binding to DNA; activation, % at 24.9 µM; 2,400 tested, under 10 active; purified delta FosB, TAMRA-CDK5 oligo fluorescence polarization; normalised: neutral wells 0, positive control 100; shares compounds with dFosB act-1;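 active = highest replicate activation at or above 34% and every replicate reaching that threshold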;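 also: higher polarization means more probe DNA bound by delta FosB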
An asterisk follows results filed as active; ? = inconclusive; · = no result shown. An excerpt weighted towards active compounds, which were near 2% of everything screened.

SMILES | CAL PDZ FP-1 | CDK5 inh | dFosB act-1 | CAL PDZ FP-2 | S100A4 inh HTS | C2C12 statin | dFosB act-2
Cc1ccc2nc(SCC(=O)Nc3ccc4sc(C)nc4c3)c(C#N)cc2c1 | -0.3 | -1.6 | 25.0* | -0.7 | · | 1.1 | -4.8
COc1cccc(NC(=S)NC(=O)/C=C/c2ccc(F)cc2)c1 | · | 1.0 | 34.0* | -1.6 | 14.7 | -10.9 | -1.3
CCCn1c(=S)[nH]c2cc(C(=O)N3CCc4ccccc43)ccc2c1=O | -2.7 | -0.6 | 50.2* | 0.4 | · | -3.4 | 5.6
COc1cc2c(cc1OC)-c1cc(Nc3ccc(F)cc3)nc(=O)n1CC2 | -1.0 | -1.1 | 37.3* | -6.0 | 3.8 | · | 2.5
COc1ccccc1CN1C(=O)[C@H]2Cc3c([nH]c4ccccc34)C(C)(C)N2C1=O | -4.5 | -0.1 | 0.7 | -0.4 | -3.2 | 7.3 | ·
CCOc1ccc2nc(NC(=O)CS(=O)(=O)c3ccccc3)sc2c1 | -4.9 | 0.0 | -7.9 | -0.6 | · | -18.0 | ·
COc1ccccc1C(=O)Nc1nc2cc3c(cc2s1)OCCO3 | -0.3 | -0.2 | 30.9* | -0.7 | · | -18.1 | 5.1
O=C(OCC(=O)N1CCc2ccccc21)c1n[nH]c(=O)c2ccccc12 | -1.8 | 0.3 | 37.8* | 0.7 | 0.7 | 3.7 | -1.2
Cc1[nH]n(-c2ccccc2)c(=O)c1-c1cccc(Cl)c1 | 4.2 | 0.8 | -2.0 | -3.3 | · | -4.0 | ·
CCN1CCc2c(sc(NC(=O)Cc3ccccc3)c2C(N)=O)C1 | · | -0.7 | -8.3 | -0.5 | 3.2 | 7.2 | ·
CC(=O)c1cc2c(cc1N/C(=N/S(=O)(=O)c1ccc(Br)cc1)c1ccccc1)OCO2 | · | 5.3 | 62.4* | -4.3 | 0.0 | 2.5 | -1.3
Cc1ccc(/C=N/NC(=O)c2nnn(-c3nonc3N)c2CSc2ccccc2)cc1 | 1.5 | 2.1 | 23.9* | 0.9 | -1.0 | · | 1.6
C=CCNc1nc(NCC)nc(N2CCOCC2)n1 | -1.5 | 0.3 | -2.8 | -0.8 | · | -13.3 | ·
COc1cc(Br)cc(/C=C/c2ccc3cccc(O)c3n2)c1OC | 2.6 | -1.2 | -9.6 | -0.2 | -20.5 | -14.0 | ·
CC(=O)C(C(c1ccccc1)N1CCOCC1)N1CCOCC1 (stereo not given) | · | -0.4 | 8.1 | -0.9 | -0.9 | -1.9 | ·
CCCCCCCCCCCC1N=C(N)NC(CCCO)=C1C(=O)OC (stereo not given) | -1.6 | 3.6 | 42.1* | -1.1 | -1.1 | · | ?
O=C(CN1C2CCCC1CC(NC(=O)C1CCCCC1)C2)NCc1ccc(F)cc1 (stereo not given) | -2.1 | 0.7 | -12.3 | 0.2 | -2.4 | 11.6 | ·
CCOc1ccc(NC(=O)Cn2cc(C(=O)CC)c3ccccc32)cc1 | 7.3 | 0.9 | 40.7* | 1.0 | · | · | 4.1
CC(OC(=O)c1ccc(NS(=O)(=O)c2ccc3[nH]c(=O)[nH]c3c2)cc1)C(=O)Nc1ccc(Cl)cc1 (stereo not given) | 6.6 | 0.0 | 21.9* | -1.3 | -3.9 | · | 7.2
Cc1ccc(Cn2c(=O)n(CCC(=O)NCc3ccc4c(c3)OCO4)c(=O)c3ccccc32)cc1 | 66.2* | -0.5 | 28.3* | -1.2 | · | 2.3 | 3.2
O=C(Cn1cc(C(=O)C2CC2)c2ccccc21)NCc1ccc2c(c1)OCO2 | -4.9 | -1.4 | 22.1* | -1.0 | · | -4.3 | 5.1
COCC(=O)Nc1ccc(OCc2ccccc2)cc1 | -2.0 | 2.1 | 5.6 | -1.6 | -7.2 | · | ·
Cn1cc(CN2CCC(N3CCNC(=O)CC3)CC2)c(-c2ccccc2F)n1 | 10.7 | -0.2 | 1.9 | 0.4 | -1.0 | 12.0 | ·
Cc1c(NC(=O)C2CC=CCC2C(=O)O)c(=O)n(-c2ccccc2)n1C (stereo not given) | -2.7 | -1.3 | -4.9 | -0.9 | · | 1.0 | ·
C#CCOc1nc(Nc2cccc([N+](=O)[O-])c2)nc(OCC#C)n1 | -0.6 | -1.6 | 28.8* | -2.6 | 5.8 | -7.6 | 1.8
SMILES | CAL PDZ FP-1 | CDK5 inh | dFosB act-1 | CAL PDZ FP-2 | S100A4 inh HTS | C2C12 statin | dFosB act-2
COc1ccc(S(=O)(=O)N2N=C(c3ccc(NS(C)(=O)=O)cc3)CC2c2ccco2)cc1 (stereo not given) | -2.1 | -2.5 | -3.4 | -4.6 | -3.0 | 7.0 | ·
Oc1ccc2c(c1)C1CCCC1(N1CCOCC1)O2 (stereo not given) | 0.8 | -0.1 | -4.3 | -2.1 | · | · | ·
CC1(C)Cc2ccccc2-c2nnnn21 | 4.1 | -2.7 | -1.6 | -0.4 | -11.3 | -2.7 | ·
COc1ccc(-c2nn(C)c(=O)c3ccccc23)cc1NC(=O)Cn1nc(-c2ccccc2)c2ccccc2c1=O | -3.5 | 0.5 | 18.9* | -0.7 | · | · | -1.2
S=c1nc(C2CCCCC2)[nH]c2ccccc12 | · | -3.1 | 2.9 | 0.5 | -3.9 | · | ·
Cc1ccc(-n2nnnc2SCC(=O)Nc2ncc(Cc3ccccc3Cl)s2)cc1 | -5.2 | · | 104.4* | -0.2 | · | -15.4 | 6.4
O=C(NNC(=O)c1sc2ccccc2c1Cl)Nc1ccc(Cl)cc1 | -4.0 | -0.6 | 18.9* | -0.1 | -0.3 | 11.7 | 1.1
S=C(c1cn(CCOc2ccccc2)c2ccccc12)N1CCCC1 | -2.9 | 0.5 | 6.7 | -1.7 | · | · | ·
CCOC(=O)c1c(NC(=O)C2c3ccccc3Oc3ccccc32)sc(C(N)=O)c1C | -7.6 | -0.2 | 31.8* | 0.8 | · | 12.3 | 2.4
CC1CC(C)CN(S(=O)(=O)c2cc3c4c(c2)CCN4C(=O)CC3)C1 (stereo not given) | 6.7 | -0.1 | -6.4 | -1.3 | 6.1 | 8.1 | ·
COc1ccc(NC(=O)NNC(=O)COc2ccc3cc(Br)ccc3c2)cc1OC | -6.2 | 0.5 | 143.6* | -2.1 | -4.2 | 1.5 | 5.6
Cc1ccc(C(=O)Nc2scc(-c3ccccc3)c2C(=O)O)cc1 | · | 0.1 | -12.1 | -2.2 | -5.0 | · | ·
Cc1cccc(C)c1NC(=O)CN1C(=O)CCSc2ccc(S(=O)(=O)N3CCCC3)cc21 | -2.6 | -1.9 | 47.7* | -2.0 | 1.1 | -9.4 | -0.1
O=C(NC(=S)Nc1ccccc1C(=O)O)c1ccc2ccccc2c1 | -5.0 | 1.1 | 0.6 | -3.8 | -5.5 | -0.4 | ·
O=C(Nc1ccc(NC(=O)c2ccccc2O)cc1)Nc1ccc(F)cc1F | -4.4 | -0.5 | 31.8* | -0.9 | 1.5 | · | 6.9
C/C(=C\C=C(C#N)C#N)c1cc(C#N)c(N)o1 | -12.1 | 4.2 | 83.7* | -5.3 | -128.4 | · | ?
COc1ccc(NC(=O)C2CCC(C(C)(C)C)CC2)cc1S(=O)(=O)N1CCOCC1 (stereo not given) | -6.5 | 0.2 | -6.9 | -1.5 | -12.5 | 16.6 | ·
